Experimental findings from paper PMC6530469 (Biochemical pharmacology, 2018) are described below.

Where two headings read alike, the source gives them in different places. Some results are limits rather than exact numbers.

For test [1], the target named is T1, human A3AR (hA3AR) (Homo sapiens, UniProt P0DMS8).
T1 sequence (P0DMS8 1-318): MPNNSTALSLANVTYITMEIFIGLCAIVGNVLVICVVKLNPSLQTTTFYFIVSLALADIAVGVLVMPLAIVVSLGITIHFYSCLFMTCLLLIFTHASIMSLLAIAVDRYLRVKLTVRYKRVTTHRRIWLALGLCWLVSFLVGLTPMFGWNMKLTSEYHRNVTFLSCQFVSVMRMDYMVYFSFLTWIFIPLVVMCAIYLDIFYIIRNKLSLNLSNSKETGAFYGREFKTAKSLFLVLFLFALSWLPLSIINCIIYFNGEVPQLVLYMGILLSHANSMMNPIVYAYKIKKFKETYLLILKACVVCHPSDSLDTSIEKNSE
Put plainly: cell-based. The settings on record: CHO, read-out: Stable A3AR CHO cell line^B / Emax (%).

The target in test [2] is T2, hA3AR-NanoBit-βarr2 (A3AR-LgBit with SmBit-βarr2) (Homo sapiens, UniProt P0DMS8). Nature of the test: cell-based. The settings on record: HEK-293T, read-out: Stable A3AR NanoBit® HEK293T cell line^A / Emax (%).
Test [3] deals with T1, human A3AR (hA3AR). Nature of the test: […]I-AB-MECA competition, CHO membranes. Format: binding.
Test [4] addresses T2, hA3AR-NanoBit-βarr2 (A3AR-LgBit with SmBit-βarr2). Nature of the test: NanoBit βarr2 recruitment, luminescence AUC. Format: cell-based.
Test [5] concerns the target T1, human A3AR (hA3AR). Nature of the test: inhibition of forskolin-stimulated cAMP, CHO cells. Format: cell-based. The settings on record: agonism; 10 µM forskolin, 10 µM rolipram, adenosine deaminase.
The target in test [6] is T2, hA3AR-NanoBit-βarr2 (A3AR-LgBit with SmBit-βarr2). Nature of the test: cell-based. The settings on record: HEK-293T, read-out: Stable A3AR NanoBit® HEK293T cell line^A / Emax (%). This is another data set of the same source.
The target of test [7] is T1, human A3AR (hA3AR). Put plainly: inhibition of forskolin-stimulated cAMP, CHO cells. Format: cell-based.
Test [8] concerns the target T2, hA3AR-NanoBit-βarr2 (A3AR-LgBit with SmBit-βarr2). Put plainly: NanoBit βarr2 recruitment, luminescence AUC. The settings on record: agonism; stable HEK293T cells, room temperature, Opti-MEM I. Format: cell-based. The method, boiled down: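 Stable HEK293T line retrovirally co-transduced with A3AR-LgBit and SmBit-βarr2, FACS-sorted on co-expressed EGFP/dNGFR. Cells on PDL-coated plates at 5×10^4/well overnight (37°C, 5% CO2), washed twice, detection reagent added, luminescence equilibrated. Agonist added at final 100 pM–25 µM (≤0.5% DMSO), luminescence followed ≥90 min. DMSO solvent blank (0.001–0.5%) in each run.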

T2 sequence (P32121 whole entry partner, one chain of several): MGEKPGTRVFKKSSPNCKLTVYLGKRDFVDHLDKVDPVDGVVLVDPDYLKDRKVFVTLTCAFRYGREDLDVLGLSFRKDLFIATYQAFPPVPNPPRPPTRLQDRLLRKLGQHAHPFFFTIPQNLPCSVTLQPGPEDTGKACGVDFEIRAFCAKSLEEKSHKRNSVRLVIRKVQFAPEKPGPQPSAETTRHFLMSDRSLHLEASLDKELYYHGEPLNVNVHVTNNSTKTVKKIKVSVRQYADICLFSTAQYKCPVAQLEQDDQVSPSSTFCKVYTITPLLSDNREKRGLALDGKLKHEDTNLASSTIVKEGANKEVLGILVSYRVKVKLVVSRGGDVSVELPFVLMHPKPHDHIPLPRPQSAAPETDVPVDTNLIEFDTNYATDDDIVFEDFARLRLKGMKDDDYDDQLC

As for `NCCNC(=O)Cc1ccc(NC(=O)Cc2ccc(Nc3ncnc4c3ncn4[C@@H]3O[C@H](CO)[C@@H](O)[C@H]3O)cc2)cc1` [ADAC, N^6-[4-[[[4-[[[(2-aminoethyl)amino]carbonyl]methyl]anilino]-carbonyl]methyl]phenyl]adenosine], the Emax at human A3AR (hA3AR) [1] was determined as 103 ± 4%; in test [2], 73.7 ± 3.1%. For the same compound, the affinity on human A3AR (hA3AR) [3], expressed as Ki, was 13.3 ± 3 nM. Further, the EC50 in test [4] is 245 nM.

In the case of `OC[C@H]1O[C@@H](n2cnc3c(NC4CCCC4)nc(Cl)nc32)[C@H](O)[C@@H]1O` [CCPA], the Emax was 0% at human A3AR (hA3AR) [1] and 33.5 ± 2.7% in test [2]. Also, the “LogEC50 (NA, not significantly active at 10 μM)” value at human A3AR (hA3AR) [5] is more than 10 µM.

With `CCNC(=O)[C@H]1O[C@@H](n2cnc3c(N)nc(NCCc4ccc(CCC(=O)O)cc4)nc32)[C@H](O)[C@@H]1O` [CGS21680], the Emax amounted to 98 ± 5% at human A3AR (hA3AR) [1] and 99 ± 5.5% in test [2].

With `OC[C@H]1O[C@@H](n2cnc3c(NC4CCCC4)ncnc32)[C@H](O)[C@@H]1O` [CPA], the Emax on human A3AR (hA3AR) [1] came out at 97 ± 4%; in test [2], 56.9 ± 3.7%.

In the case of `OC[C@H]1O[C@@H](n2cnc3c(NC4CCCC4)cc(Cl)nc32)[C@H](O)[C@@H]1O` [DCCA], the Emax in test [6] was 5.8 ± 0.2%. On human A3AR (hA3AR) [3], this compound came in with a Ki of 244 ± 37 nM. In test [4], this compound showed an EC50 of 1480 nM.

As for `CNC(=O)[C@H]1O[C@@H](n2cnc3c(NCc4cccc(I)c4)ncnc32)[C@H](O)[C@@H]1O` [IB-MECA], the Emax in test [2] came out at 78.4 ± 2.5%.

Take `Nc1nc(Cl)nc2c1ncn2[C@H]1[C@H](O)[C@H](O)[C@]2(CO)C[C@H]12` [MRS1873]: the Emax at human A3AR (hA3AR) [1] was 41 ± 5%; in test [2] it was 13 ± 1.6%.

As to `O[C@@H]1[C@H](O)[C@@H]2C[C@@H]2[C@H]1n1cnc2c(NCc3cccc(I)c3)nc(Cl)nc21` [MRS5127], the Emax in test [2] was found to be 5.2 ± 0.4%. In addition, the half-maximal effective concentration (EC50) at human A3AR (hA3AR) [7] is 12.6 nM; in test [4], 24.5 nM.

Regarding `O[C@@H]1[C@H](O)[C@@H]2C[C@@H]2[C@H]1n1cnc2c(NC(C3CC3)C3CC3)nc(Cl)nc21` [MRS5474], the Emax at human A3AR (hA3AR) [1] came to 56 ± 4.8%; in test [2], 9.8 ± 1.2%.

As for `CNC(=O)[C@@]12C[C@@H]1[C@@H](n1cnc3c(NC)nc(C#Cc4ccccc4Cl)nc31)[C@H](O)[C@@H]2O` [MRS5663], the Emax in test [6] stood at 102 ± 3.6%. This compound also had an EC50 in test [4] of 5.62 nM.

Regarding `CNC(=O)[C@@]12C[C@@H]1[C@@H](n1cnc3c(NCc4cccc(Cl)c4)nc(C#Cc4ccc(-c5ccccc5)cc4)nc31)[C@H](O)[C@@H]2O` [MRS5679], the Emax in test [6] was found to be 46.8 ± 3.3%. The compound also showed an EC50 in test [4] of 1200 nM.

For `CNC(=O)[C@@]12C[C@@H]1[C@@H](n1cnc3c(NCc4cccc(Cl)c4)nc(C#Cc4ccc(F)c(F)c4)nc31)[C@H](O)[C@@H]2O` [MRS5698], in test [2], the Emax was 83.5 ± 4.6%.

`CNC(=O)[C@@]12C[C@@H]1[C@@H](n1cnc3c(NC)nc(C#Cc4cccs4)nc31)[C@H](O)[C@@H]2O` [MRS5917]: the Emax at human A3AR (hA3AR) [1] is 97.3 ± 2.9%; in test [2], 91.6 ± 3.4%.

Turning to `CNC(=O)[C@@]12C[C@@H]1[C@@H](n1cnc3c(NC)nc(C#Cc4ccccc4OC)nc31)[C@H](O)[C@@H]2O` [MRS5967], the Emax in test [6] turned out to be 92.5 ± 2.4%. For the same compound, the EC50 in test [4] was 4.68 nM.

Regarding `CNC(=O)[C@@]12C[C@@H]1[C@@H](n1cnc3c(NC)nc(C#Cc4ccc(Cl)s4)nc31)[C@H](O)[C@@H]2O` [MRS5980], the Emax in test [6] was 95 ± 4%.

In the case of `CCNc1cc(C#Cc2ccc(Cl)s2)nc2c1ncn2[C@H]1[C@H](O)[C@H](O)[C@]2(C(=O)NC)C[C@H]12` [MRS7144], the Emax on human A3AR (hA3AR) [1] was found to be 95.5 ± 2.3%; in test [2] it was 74.4 ± 2.3%.

Turning to `CCCNc1nc(C#Cc2ccc(Cl)s2)nc2c1ncn2[C@H]1[C@H](O)[C@H](O)[C@]2(C(=O)NC)C[C@H]12` [MRS7154], the Emax in test [6] was 94.5 ± 4.8%. In test [4], this compound had an EC50 of 21.4 nM.

With `CNC(=O)[C@@]12C[C@@H]1[C@@H](n1cnc3c(NC)nc(C#Cc4ccc(Cl)s4)cc31)[C@H](O)[C@@H]2O` [MRS7173], the Emax in test [6] amounted to 78.2 ± 1.8%. Also, on human A3AR (hA3AR) [3], the Ki turned out to be 1.56 ± 0.2 nM. Moreover, the EC50 in test [4] was 55 nM.

Regarding `CNC(=O)[C@@]12C[C@@H]1[C@@H](n1cnc3c(C)nc(C#Cc4ccc(Cl)s4)nc31)[C@H](O)[C@@H]2O` [MRS7195], the Emax on human A3AR (hA3AR) [1] is 107 ± 26%; in test [2], 84.5 ± 6.4%.

Consider `CNC(=O)[C@@]12C[C@@H]1[C@@H](n1cnc3cnc(C#Cc4ccc(Cl)s4)nc31)[C@H](O)[C@@H]2O` [MRS7220], for which the Emax on human A3AR (hA3AR) [1] turned out to be 97.8 ± 0.1%; in test [2], 68.4 ± 5.3%.

As for `CCOC(=O)[C@@]12C[C@@H]1[C@@H](n1cnc3c(NC)nc(C#Cc4ccc(Cl)s4)nc31)[C@H](O)[C@@H]2O` [MRS7232], the Emax in test [6] worked out at 13.6 ± 1.6%. This compound registered a Ki on human A3AR (hA3AR) [3] of 5.38 ± 0.03 nM. The EC50 in test [4] was 50.1 nM.

As to `CCOC(=O)[C@@]12C[C@@H]1[C@@H](n1ccc3c(NC)nc(C#Cc4ccc(Cl)s4)nc31)[C@H](O)[C@@H]2O` [MRS7299], the Emax on human A3AR (hA3AR) [1] was 1 ± 7%. The same compound returned an EC50 on human A3AR (hA3AR) [7] of more than 10000 nM. Also, the “LogEC50 (NA, not significantly active at 10 μM)” value in test [8] was more than 10 µM.

As for `CCNC(=O)[C@H]1O[C@@H](n2cnc3c(N)ncnc32)[C@H](O)[C@@H]1O` [NECA], the Emax at human A3AR (hA3AR) [1] was 103%.

For `OC[C@H]1O[C@@H](n2cnc3c(NCc4ccccc4)ncnc32)[C@H](O)[C@@H]1O` [N^6-benzyl-adenosine], the Emax in test [6] was 34.9 ± 2.3%. Also, the concentration for a half-maximal effect (EC50) in test [4] was 851 nM.

With `OC[C@H]1O[C@@H](n2cnc3c(Nc4ccccc4)ncnc32)[C@H](O)[C@@H]1O` [N^6-phenyl-adenosine], the Emax in test [6] worked out at 75.8 ± 3%. This compound also registered a Ki at human A3AR (hA3AR) [3] of 14.9 ± 3.1 nM. Moreover, it took 589 nM to reach a half-maximal effect in test [4] (EC50).

Take `C[C@H](Cc1ccccc1)Nc1ncnc2c1ncn2[C@@H]1O[C@H](CO)[C@@H](O)[C@H]1O` [R-PIA]: the results for the Emax (at human A3AR (hA3AR) [1]; in test [2]) were 102 ± 6% and 56.6 ± 1.9%, respectively.

On to `C[C@@H](Cc1ccccc1)Nc1ncnc2c1ncn2[C@@H]1O[C@H](CO)[C@@H](O)[C@H]1O` [S-PIA], for which the Emax at human A3AR (hA3AR) [1] was 97 ± 3%; in test [2], 51 ± 1.4%.

As usually defined, the Ki is the dissociation constant of the complex between target and ligand, obtained from inhibition or displacement. Higher therefore signals lower affinity. A word on the EC50: it is the midpoint of the concentration-response curve.
